Measurements pooled from the literature.
Compare with care: the assays were run in different laboratories.
Target: Calcium/calmodulin-dependent protein kinase kinase 2 (CAMKK2, Homo sapiens, UniProt Q96RR4)

With `COc1cc(Nc2cnc(C#N)c(O[C@H](C)CN(C)C)n2)ncc1-c1cnn(C)c1` the remaining activity was 71% (enzyme activity; inhibitor; radiometric; 10 µM).
With `Cn1c2c(Cl)c(Cl)ccc2c2cn[nH]c(=O)c21` the ΔTm was 0.4 °C (thermal stability; DSF; 10 µM).
The inhibition of `CN1CC(Oc2cnc(C#N)cc2-c2ccn3nc(NC(=O)C4CC4)cc3c2)C1` is reported as 5% (enzyme activity; inhibitor; 1 µM).
For `CC(C)(C)c1nc(-c2cccc(NS(=O)(=O)c3c(F)cccc3F)c2F)c(-c2ccnc(N)n2)s1`, the remaining activity was 113% (enzyme activity; inhibitor; radiometric; 1 µM).
`Cc1cc(NC(=O)c2cccc3cc(-c4cccc5[nH]nc(N)c45)ccc23)ccc1F` has an activity vs control of 90% (enzyme activity; inhibitor; 0.1 µM).
The remaining activity of `Cc1cnc(NC2CCOCC2)nc1-n1cnc(C(=O)NC(CN)c2cc(F)cc(Cl)c2)c1` (centres unmarked) is reported as 81% (enzyme activity; inhibitor; radiometric; 1 µM).
With `CS(=O)(=O)CCNCc1ccc(-c2ccc3ncnc(Nc4ccc(OCc5cccc(F)c5)c(Cl)c4)c3c2)o1` the remaining signal was 101% (cell-free assay; 0.5 µM).
For `CN1CCN(c2cnc3c(C4CCN(C(=O)c5ccc(OC(F)(F)F)cc5N)CC4)ncnc3c2)CC1`, the remaining binding was 100% (cell-free assay; competition with immobilised ligand; 1 µM).
The inhibition of `CS(=O)(=O)Nc1cccc(-c2csc(NC(=O)CSc3nc4nccnc4c(=O)n3CCc3ccccc3)n2)c1` is reported as 4% (enzyme activity; inhibitor; 10 µM).
For `Cc1ccc(C(=O)Nc2ccc(CN3CCN(C)CC3)c(C(F)(F)F)c2)cc1C#Cc1cnc2cccnn12`, the remaining activity was 83% (enzyme activity; inhibitor; 23.5 nM).
`CCCOc1ccc([C@H]2[C@H](C(=O)O)[C@@H](c3ccc4c(c3)OCO4)CN2CC(=O)Nc2c(CC)cccc2CC)cc1` gave a remaining binding of 93% (cell-free assay; competition with immobilised ligand; 1 µM).
With `Nc1ncnc2occ(-c3ccc(NC(=O)Nc4cc(C(F)(F)F)ccc4F)cc3)c12` the remaining signal was 24% (cell-free assay; inhibitor; 20 µM).
`FC(F)(F)Oc1cccc(-c2cnc3ccc(-c4ccncc4)nn23)c1` gave an activity vs control of 60% (enzyme activity; inhibitor; radiometric; 5 µM).
With `c1ccc(CNc2nc(N3CCOc4ccccc43)nc3c2CCCC3)cc1` the inhibition was 0.1% (target engagement in cells; inhibitor; chemoproteomics; 20 mM).
For `CCc1ccccc1C(=O)Nc1n[nH]c2c(C)c(F)c(C3C(C#N)=C(C)N(C)C(C)=C3C#N)cc12`, the remaining binding was 95% (cell-free assay; competition with immobilised ligand; 1 µM).
The remaining activity of `CC(C)(O)[C@H]1CC[C@H](Nc2ccc3ncc(-c4cccc(C(F)(F)F)c4)n3n2)CC1` is reported as 96.9% (enzyme activity; inhibitor; 1 µM).
`CCCCNc1ncc2c(-c3ccc(F)cc3)nn(C[C@H]3CC[C@H](N)CC3)c2n1` gave an inhibition of 33.4% (target engagement in cells; inhibitor; chemoproteomics; 20 mM).
The ΔTm of `Cn1c2c(Cl)c(Cl)ccc2c2cc[nH]c(=O)c21` is reported as 0.6 °C (thermal stability; DSF; 10 µM).
`CC(=O)Nc1c(C(C)=O)c(=O)n(C)c2nc(-c3ccc(Cl)cc3Cl)c(-c3ccc(Cl)cc3)cc12` gave a remaining binding of 100% (cell-free assay; competition with immobilised ligand; 1 µM).
For `O=C(Nc1cnn(-c2csc(C(=O)NC3COC3)c2)c1)Nc1c(F)cccc1Cl`, the remaining activity was 81% (enzyme activity; inhibitor; 5 µM).
For `Nc1nc(NC2CCCCC2)sc1C(=O)c1ccccc1`, the remaining activity was 63% (enzyme activity; inhibitor; 10 µM).
The remaining binding of `O=C(Nc1ccc(Oc2ccc(F)cc2)cc1)N1CCc2ncccc2[C@H]1c1ccc(F)cc1` is reported as 100% (cell-free assay; competition with immobilised ligand; 1 µM).
`FC(F)c1nc2ccccc2n1-c1nc(N2CCOCC2)nc(N2CCOCC2)n1` gave a remaining activity of 87% (enzyme activity; inhibitor; 10 µM).
`O=C(NCc1ncc(C(F)(F)F)cc1Cl)c1ccc2c(c1)C1(CCS(=O)(=O)CC1)[C@H](C1CC1)N2S(=O)(=O)c1ccc(F)cc1` has a remaining binding of 100% (cell-free assay; competition with immobilised ligand; 1 µM).
For `CN1CCC2(CC1)NC(=O)c1c(c3ccc(Cl)c(Cl)c3n1C)C2C#N` (racemic), the ΔTm was 1 °C (thermal stability; DSF; 10 µM).
The remaining signal of `O=C(O)c1ccc2c3c1cccc3c(=O)n1c3ccccc3nc21` is reported as 7.88% (cell-free assay; 0.5 µM).
For `CCS(=O)(=O)c1cc2cc(C[C@@](O)(CC(C)(C)c3ccc(F)cc3C(N)=O)C(F)(F)F)[nH]c2cn1`, the remaining binding was 56% (cell-free assay; competition with immobilised ligand; 1 µM).
`CNC(=O)c1cc(Oc2ccc(NC(=O)Nc3ccc(Cl)c(C(F)(F)F)c3)cc2)ccn1` gave a remaining signal of 103% (cell-free assay; 0.5 µM).
`CCOCCn1cc(C(=O)Nc2ccc(-n3nc(-c4cccnc4)cc3C(F)(F)F)cn2)ccc1=O` has a remaining binding of 100% (cell-free assay; competition with immobilised ligand; 1 µM).
